Structures are written as SMILES. Where a SMILES comes first, the peptide text is derived from it.

The first assay deals with Mus musculus. In words: Hypoglycemic activity at the lowest dose that causing 20% blood glucose decrease (fasting mice, po). It is filed as functional.
Settings: not given
The method in brief: (§1)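 Male ICR-CD1 mice, 5 weeks old, fasted 18 h, groups of five. Given orally as a suspension in 0.5% (carboxymethyl)cellulose-0.14 M NaCl, 1 mL/kg; vehicle-treated control group run in parallel. Doses 500, 250, 100, 50, 25 and 10 mg/kg. Blood drawn from carotid 1 h after dosing; glucose measured enzymatically by glucose-oxidase-peroxidase; Student's t test (p < 0.05).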
With `O=C(N[C@@H](Cc1ccccc1)C(=O)O)c1cc2ccccc2o1`, the Dose amounted to 100 mg/kg.

The compound `COc1ccc(C(=O)N[C@@H](Cc2ccccc2)C(=O)O)cc1` registered a Dose of 100 mg/kg. Still for that read-out and setting: the value for `CCOc1ccc(C(=O)N[C@@H](Cc2ccccc2)C(=O)O)cc1` was 100 mg/kg; that for `O=C(N[C@@H](Cc1ccccc1)C(=O)O)c1ccc2c(c1)OCO2` was 100 mg/kg; that for `O=C(N[C@@H](Cc1ccccc1)C(=O)O)c1ccccc1` was 150 mg/kg.

Compound `Cc1ccc(C(=O)N[C@@H](Cc2ccccc2)C(=O)O)cc1` yielded a Dose of 100 mg/kg. Still for that read-out and setting: for `O=C(N[C@@H](Cc1ccccc1)C(=O)O)c1ccc2c(c1)CCC2` the value was 250 mg/kg; for `O=C(N[C@@H](Cc1ccccc1)C(=O)O)C1CC=CCC1` (some centres not stated), 100 mg/kg; for `O=C(N[C@@H](Cc1ccccc1)C(=O)O)C1CCCCC1`, 100 mg/kg.

Take `CCCCNC(=O)NS(=O)(=O)c1ccc(C)cc1` [TOLBUTAMIDE]: the Dose is 25 mg/kg. `O=C(NC(Cc1ccccc1)C(=O)O)c1ccccc1` (configuration not stated): the Dose came to 500 mg/kg. As to `O=C(N[C@@H](Cc1ccccc1)C(=O)O)c1ccc2ccccc2c1`, the Dose was determined as 250 mg/kg.

Turning to `O=C(N[C@@H](Cc1ccccc1)C(=O)O)C1CCCC1`, the Dose is 50 mg/kg.

Another assay has as its system Mus musculus. In words: Hypoglycemic activity was determined as decrease in blood glucose at a dose 250 mg/kg in fasting mice after peroral administration. It is filed as functional. The settings on record: route oral. The method in brief: as §1
On to `Cc1ccccc1C(=O)N[C@@H](Cc1ccccc1)C(=O)O`, for which the Decrease was less than 20%. Same read-out and setting: the value for `O=C(N[C@@H](Cc1ccccc1)C(=O)O)c1cnc2ccccc2c1` was less than 20%; that for `Cc1cccc(C(=O)N[C@@H](Cc2ccccc2)C(=O)O)c1` was less than 20%; that for `O=C(N[C@@H](Cc1ccccc1)C(=O)O)c1ccncc1` was less than 20%. As for `O=C(O)/C(=C/c1ccccc1)NC(=O)c1ccccc1`, the Decrease is less than 20%. Same read-out and setting: for `O=C(N[C@@H](Cc1ccccc1)C(=O)O)c1cccnc1` the value was less than 20%; for `O=C(N[C@@H](Cc1ccccc1)C(=O)O)C1CCCCCC1`, less than 20%; for `O=C(N[C@@H](Cc1ccccc1)C(=O)O)c1cccc2ccccc12`, less than 20%. `O=C(O)[C@H](Cc1ccccc1)NC(=O)[C@@H]1CCCN1C(=O)c1ccccc1` came in with a Decrease of less than 20%.

As to `O=C(N[C@@H](Cc1ccccc1)C(=O)O)c1ccc2ccccc2n1`, the Decrease was less than 20%. `O=C(O)[C@H](Cc1ccccc1)NC(=O)[C@H]1CCCN1C(=O)c1ccccc1` registered a Decrease of less than 20%. On the same count and under the same terms, the value for `CC(=O)N1CCC[C@H]1C(=O)N[C@@H](Cc1ccccc1)C(=O)O` (Ac-Pro-Phe-OH) was less than 20%. Still for that read-out and setting: for `O=C(N[C@@H](Cc1ccccc1)C(=O)O)c1ccc2ncccc2c1` the value was less than 20%. On the same count and under the same terms, the value for `O=C(O)[C@H](Cc1ccccc1)NCc1ccccc1` was less than 20%.

`O=C(O)[C@@H]1Cc2ccccc2CN1C(=O)c1ccccc1` registered a Decrease of less than 20%. The same measure, in the same setting: the value for `O=C(O)/C(=C\c1ccccc1)NC(=O)c1ccccc1` was less than 20%; that for `O=C(N[C@H](Cc1ccccc1)C(=O)O)C1CCCC1` was less than 20%. On the same count and under the same terms, the value for `O=C(N[C@H](Cc1ccccc1)C(=O)O)c1ccccc1` was less than 20%. The same measure, in the same setting: the value for `O=C(O)[C@H]1Cc2ccccc2CN1C(=O)c1ccccc1` was less than 20%.

Values taken from ChEMBL document CHEMBL1124000, “N-acylphenylalanines and related compounds. A new class of oral hypoglycemic agents” (1988).
